The text below walks through data of ChEMBL document CHEMBL4020794, “Inhibition of phosphatidylinositol-3-kinase by the furanosesquiterpenoid hibiscone C” (Bioorg Med Chem Lett, 2017).

The source made the active and inactive calls. The rule behind the calls is not given here.

The species entered for assay [1] is Mus musculus. The assay can be described thus: Competitive inhibition of PI3K in C57BL/6 mouse T cells assessed as decrease in Akt phosphorylation at 100 uM after 1 to 3 hrs by Western blot analysis. Type of assay: cell-based. An outline of the steps:
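Growing activated T cells, not starved of IL-2, exposed to 100 µM compound or DMSO vehicle for the indicated times. Phospho-Akt detected by Western blot, actin as loading control. Three independent experiments.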

Assay [2] is filed under the species Mus musculus. The assay can be described thus: Inhibition of PI3K in C57BL/6 mouse IL2 starved T cells assessed as decrease in IL-2 restimulated Akt phosphorylation at 100 uM preincubated for 30 mins followed by recombinant human IL-2 addition measured after 1 to 3 hrs by Western blot analysis. A digest of the protocol: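 Activated T cells deprived of IL-2 overnight, pretreated 30 min with 100 µM compound or DMSO vehicle, then stimulated with 1000 U/mL recombinant human IL-2 for the indicated times. Phospho-Akt detected by Western blot, actin as loading control. Three independent experiments.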

Assay [3] deals with T-cell. The assay can be described thus: Antiproliferative activity against C57BL/6 mouse T cells at […] after 18 hrs by trypan blue assay. Type of assay: functional, cell-based. An outline of the steps: (§1)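 Activated T cells in growth (not IL-2 starved) culture, duplicate samples, given DMSO vehicle or compound at the indicated doses. Followed over 24 h. At set time points, cells counted for proliferation and viability scored by trypan blue exclusion.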

For assay [4], the system named is T-cell. The assay can be described thus: Cytotoxicity against C57BL/6 mouse T cells assessed as reduction in cell viability at 100 uM after 24 hrs by trypan blue assay. Type of assay: functional, cell-based. An outline of the steps: as §1
For assay [5], the species on record is Mus musculus. The assay can be described thus: Inhibition of PI3K in C57BL/6 mouse T cells assessed as decrease in Akt phosphorylation at <10 uM after 1 hr by Western blot analysis. It is filed as cell-based.

Consider `CC(C)[C@@H]1CC(=O)c2coc3c2[C@H]1C[C@@H](C)C3=O`, for which the inhibition result in the assay listed under Mus musculus [1] and in the assay listed under Mus musculus [2] was “Active” in each case. In addition, the result in the assay with T-cell [3] and in the assay on T-cell [4] was Active. In the assay listed under Mus musculus [5], the inhibition result is “inactive”.
